Key:
[1] = molecular target: T1, Glutamate receptor ionotropic, AMPA (Rattus norvegicus, UniProt P19490+P19491+P19492+P19493); assay: Inhibition of Ionotropic glutamate receptor AMPA mediated depolarization by the compound at a concentration of 200 uM after 20 minutes in rat
Rattus norvegicus [2] = species: Rattus norvegicus; assay: Compound was tested for the stimulation of Phosphoinositide (PI) hydrolysis in rat hippocampus; format: functional, organism-based
Summary of the method: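 Slices of neonatal (6–11-day-old) Sprague–Dawley rat hippocampus, labelled with [3H]-myo-inositol. Inositol phosphate accumulation was expressed per 100 000 DPM of total incorporated radiolabel (lipid plus soluble IP fraction) under basal conditions. Concentration–response data were fit with Hill coefficient 1. Mean ± SEM of four experiments.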

Rattus norvegicus [3] = species: Rattus norvegicus; assay: Inhibition of the sensitization of CA1 pyramidal neurons to depolarization by L-AP6 after reversal with L-alpha-AA; format: functional, organism-based; settings: Pyramidal neuron
Rattus norvegicus [4] = species: Rattus norvegicus; assay: Inhibition of the sensitization of CA1 pyramidal neurons to depolarization by L-AP6 by the compound at a concentration of 200 uM after 20 minutes; format: functional, organism-based; settings: Pyramidal neuron
Rattus norvegicus [5] = species: Rattus norvegicus; assay: Inhibition of the sensitization of CA1 pyramidal neurons to depolarization by L-AP6 by the compound at a concentration of 200 uM before 20 minutes; format: functional, organism-based; settings: Pyramidal neuron
[6] = molecular target: Metabotropic glutamate receptor 5 (Homo sapiens, UniProt P41594); assay: Compound was tested for the stimulation of Phosphoinositide (PI) hydrolysis in BHK cells expressing mGluR5a receptor; format: functional, cell-based
Metabotropic glutamate receptor 5, sequence (P41594 whole entry): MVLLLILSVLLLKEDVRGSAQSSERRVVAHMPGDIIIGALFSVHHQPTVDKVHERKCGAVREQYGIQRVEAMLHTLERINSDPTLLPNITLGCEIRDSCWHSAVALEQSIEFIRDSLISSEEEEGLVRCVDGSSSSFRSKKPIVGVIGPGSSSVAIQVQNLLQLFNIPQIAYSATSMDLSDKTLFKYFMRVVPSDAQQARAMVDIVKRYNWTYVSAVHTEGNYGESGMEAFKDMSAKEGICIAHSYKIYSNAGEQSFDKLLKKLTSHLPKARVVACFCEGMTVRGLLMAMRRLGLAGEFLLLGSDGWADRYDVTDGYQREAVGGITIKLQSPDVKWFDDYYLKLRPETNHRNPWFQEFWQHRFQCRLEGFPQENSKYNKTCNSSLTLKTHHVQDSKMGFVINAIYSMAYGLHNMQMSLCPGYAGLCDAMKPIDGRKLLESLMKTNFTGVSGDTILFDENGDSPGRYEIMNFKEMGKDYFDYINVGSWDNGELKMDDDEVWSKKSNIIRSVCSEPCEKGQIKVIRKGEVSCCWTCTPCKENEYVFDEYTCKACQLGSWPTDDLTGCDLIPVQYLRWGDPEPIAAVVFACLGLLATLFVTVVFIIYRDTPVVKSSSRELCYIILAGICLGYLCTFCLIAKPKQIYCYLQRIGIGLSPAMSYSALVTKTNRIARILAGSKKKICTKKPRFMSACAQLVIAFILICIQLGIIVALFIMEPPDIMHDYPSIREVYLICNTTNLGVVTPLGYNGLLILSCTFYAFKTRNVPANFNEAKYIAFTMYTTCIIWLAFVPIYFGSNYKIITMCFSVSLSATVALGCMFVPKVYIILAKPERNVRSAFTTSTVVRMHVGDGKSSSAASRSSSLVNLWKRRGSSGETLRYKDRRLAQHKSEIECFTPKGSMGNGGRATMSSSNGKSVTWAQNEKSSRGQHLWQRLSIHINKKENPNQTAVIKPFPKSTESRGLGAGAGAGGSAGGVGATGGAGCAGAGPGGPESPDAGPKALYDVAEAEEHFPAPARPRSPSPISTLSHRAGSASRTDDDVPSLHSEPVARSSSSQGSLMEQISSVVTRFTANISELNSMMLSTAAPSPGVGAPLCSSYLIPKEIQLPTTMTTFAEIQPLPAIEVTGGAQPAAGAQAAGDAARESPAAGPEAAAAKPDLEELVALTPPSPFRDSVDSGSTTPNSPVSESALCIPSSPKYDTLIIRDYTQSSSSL
Summary of the method: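 BHK570 cells stably expressing mGluR5a, kept under 2 μM methotrexate selection in DMEM with 5% heat-inactivated FBS, 2 mM glutamine and 5% CO2. Grown to 60–90% confluence, then labelled 16–20 h with 1 μCi/mL [3H]-myo-inositol. PI hydrolysis was measured by the Thomsen method and normalized to 100 000 DPM of total incorporated label. Mean ± SEM of 3–6 experiments; EC50 from concentration–response curves.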

[7] = molecular target: T1, Glutamate receptor ionotropic, AMPA; assay: Inhibition of Ionotropic glutamate receptor AMPA mediated depolarization by the compound at a concentration of 400 uM after 20 minutes in rat
Rattus norvegicus [8] = species: Rattus norvegicus; assay: Inhibition of the sensitization of CA1 pyramidal neurons to depolarization by L-AP6 by the compound at a concentration of 400 uM after 20 minutes; format: functional, organism-based; settings: Pyramidal neuron
Rattus norvegicus [9] = species: Rattus norvegicus; assay: Inhibition of the sensitization of CA1 pyramidal neurons to depolarization by L-AP6 by the compound at a concentration of 400 uM before 20 minutes; format: functional, organism-based; settings: Pyramidal neuron
Rattus norvegicus [10] = species: Rattus norvegicus; assay: Inhibition of the sensitization of CA1 pyramidal neurons to depolarization by L-AP6 after reversal with L-alpha-AA by the compound at a concentration of 16 uM after 4 minutes; format: functional, organism-based; settings: Pyramidal neuron
Summary of the method: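 Rat hippocampal slices. The sensitization was reversed by treating the slices with 2 mM L-α-aminoadipic acid for 10 min.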

Rattus norvegicus [11] = species: Rattus norvegicus; assay: Inhibition of the sensitization of CA1 pyramidal neurons to depolarization by L-AP6 by the compound at a concentration of 16 uM after 4 minutes; format: functional, organism-based; settings: Pyramidal neuron
Summary of the method: (§1)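 Rat hippocampal slices. Sensitization of CA1 neurons to phosphonate depolarization was measured in the QUIS-effect slice assay.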

Rattus norvegicus [12] = species: Rattus norvegicus; assay: Inhibition of the sensitization of CA1 pyramidal neurons to depolarization by L-AP6 by the compound at a concentration of 16 uM before 4 minutes; format: functional, organism-based; settings: Pyramidal neuron; summary of the method: as §1

Row | IC50 [1] [µM] | EC50 (Rattus norvegicus [2]) [µM] | EC50 [6] [µM] | IC50 [7] [µM] | SMILES | IC50 (Rattus norvegicus [3]) [µM] | IC50 (Rattus norvegicus [4]) [µM] | IC50 (Rattus norvegicus [5]) [µM] | IC50 (Rattus norvegicus [8]) [µM] | IC50 (Rattus norvegicus [9]) [µM] | IC50 (Rattus norvegicus [10]) [µM] | IC50 (Rattus norvegicus [11]) [µM] | IC50 (Rattus norvegicus [12]) [µM]
1 | 69 | 18 | 11 |  | N[C@]1(C(=O)O)C[C@H](n2oc(=O)[nH]c2=O)C1 | > 10000 | 7000 | > 10000 |  |  |  |  | 
2 |  | 53 | 49 | 390 | N[C@]1(C(=O)O)C[C@@H](n2oc(=O)[nH]c2=O)C1 |  |  |  | > 10000 | > 10000 |  |  | 
3 |  |  |  |  | N[C@@H](Cn1oc(=O)[nH]c1=O)C(=O)O [QUISQUALATE] |  |  |  |  |  | 1900 | 40 | > 10000
